# Read-outs that look alike come from different tables or passages of the source.
# Key:
# [1] = system: orthotopic glioblastoma; conditions: cited from earlier work
# [2] = system: glioblastoma; conditions: cited from earlier work
# [3] = assay type: in vivo; conditions: human, plasma, oral, 30 mg/day; for AUC(0-t): GM AUC0-24, plasma; for Cmax: GM Cmax; for Tmax: Median tmax (range)
# How it was run: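 Patients took 30 mg/day orally on days 1–4 before resection. Plasma was sampled at multiple time points through cycle 1 and at surgery, then assayed by LC-MS/MS (High Assay Range). Cmax, tmax, AUC and t½ came from non-compartmental analysis and were summarised as geometric means.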
# [4] = assay type: in vivo, human
# How it was run: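 Patients took 30 mg/day orally on days 1–4, with salvage resection planned 6–24 h after the day 4 dose. Resected tumour (contrast-enhancing and non-enhancing where possible), CSF and time-matched plasma were collected during surgery. Results were summarised as geometric means. Free tissue concentration and unbound partition coefficient were estimated from plasma protein binding and tissue binding.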
# [5] = system: CCR1 mRNA; assay: CCR1 mRNA in whole blood; assay type: in vivo, human; conditions: after the fourth preoperative dose, 30 mg/day; mean (SD ± 28.5)
# How it was run: (§1)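 Patients took 30 mg/day orally on days 1–4 before salvage resection. Blood samples for pharmacodynamics were drawn at multiple time points through cycle 1 and at surgery. CCR1 and HEXIM1 expression in blood was measured by RNA-Seq.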
# [6] = system: HEXIM1 mRNA; assay: HEXIM1 mRNA in whole blood; assay type: in vivo, human; conditions: 72–96 h after the first preoperative dose, 30 mg/day
# How it was run: as §1
# [7] = Safety: treatment-related adverse events; assay type: in vivo, human
# How it was run: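 AEs were coded with MedDRA 24.0 and graded by NCI CTCAE 5.0. They were reported separately for the preoperative period (30 mg/day days 1–4, until maintenance start) and for postoperative maintenance (45 mg/day 4 days on/24 days off per 28-day cycle, onward). Maintenance continued until progression, unacceptable toxicity or consent withdrawal.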
# [8] = stated without reference; cited from earlier work
# [9] = system: advanced cancers, including high-grade gliomas; conditions: 45 mg/day 4 days on/24 days off per 28-day cycle; cited from earlier work
# [10] = postoperative maintenance 45 mg/day 4 days on/24 days off, n = 16
# [11] = preoperative 30 mg/day days 1–4, n = 20
smiles,measurement,setting,value
Cc1sc2c(c1C)C(c1ccc(Cl)cc1)=N[C@@H](CC(=O)Nc1ccc(O)cc1)c1nnc(C)n1-2 [OTX015],Antitumor activity,[1],showed antitumor activity
same,Penetration of brain tumor tissue,[1]; markedly lower concentrations in peritumoral and distant brain tissue,high penetration of brain tumor tissue
same,Clinical efficacy (study outcome),[2],lack of efficacy
Cn1cc(-c2cc(S(C)(=O)=O)ccc2OCC2CC2)c2ccccc2c1=O [Trotabresib],half-life,[3],46 h
same,AUC(0-t),"[3]; cycle 1 day 1, GM (% GCV)",5080 ng·h/mL
same,AUC(0-t),"[3]; cycle 1 day 4, GM (% GCV)",11200 ng·h/mL
same,Cmax,"[3]; cycle 1 day 1, GM (% GCV)",392 ng/mL
same,Cmax,"[3]; cycle 1 day 4, GM (% GCV)",720 ng/mL
same,Tmax,[3]; cycle 1 day 1,1.5 h
same,Tmax,[3]; cycle 1 day 4,1.9 h
same,"Plasma concentration at the time of surgery, GM (% GCV)","[4]; after 30 mg/day days 1–4, n = 19",1020 nM
same,GM free (tissue binding-corrected) trotabresib concentration in brain tissue,"[4]; calculated, n = 20, GM (% GCV)",0.028 µM
same,"CSF concentration, GM (% GCV)",[4]; n = 13,0.14 µM
same,"Brain tumor tissue concentration, GM (% GCV)","[4]; resected tissue after 30 mg/day days 1–4, n = 20",0.74 µM
same,"Blood levels of CCR1 mRNA, % of baseline levels",[5],45.8%
same,Blood levels of HEXIM1 mRNA versus baseline,[6],increased from baseline in all patients
same,Serious TRAEs,[7]; overall study,No serious TRAEs
same,Treatment discontinuation due to AEs,[7]; overall study,No patients discontinued treatment due to AEs
same,"Any TRAE, any grade, patients",[7]; [10],100%
same,"Asthenia, grade 3/4 TRAE, number of patients",[7]; [10],1 patient
same,"Thrombocytopenia, grade 3/4 TRAE, number of patients",[7]; [10],5 patients
same,"Dose reduction due to thrombocytopenia, number of patients","[7]; postoperative treatment period, 45 mg/day",1 patient
same,"Dose interruptions due to AEs, number of patients","[7]; postoperative treatment period, 45 mg/day, thrombocytopenia in 2, pancreatitis in 1",3 patients
same,Surgery delayed or canceled due to an AE,[7]; preoperative 30 mg/day days 1–4,No patients
same,"ALT increased, grade 3/4 TRAE, number of patients",[7]; [11],1 patient
same,"Any TRAE, any grade, patients",[7]; [11],60%
same,"Any TRAE, grade 3/4, patients",[7]; [11],10%
same,"Lymphopenia, grade 3/4 TRAE, number of patients",[7]; [11],1 patient
same,"Thrombocytopenia, grade 1/2, patients",[7]; [11],25%
same,Lipophilicity,[8],high lipophilicity
same,Prolonged progression-free survival (PFS) in some patients,[9],up to 3 years
